Assay outcomes deposited in PubChem BioAssay by several laboratories.
SR-BI uptake up: SR-BI HDL lipid transfer activation; actives 0.096% (n = 320,000); activation, % at 12.5 µM; CHO ldlA[mSR-BI] cells, DiI-HDL uptake fluorescence, 3 h; 100 = double the neutral-control signal;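 active = mean replicate activation of at least 60% and every replicate at or above 60%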;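 also: 0% = median plate neutral-control signal and 100% = twice that signal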
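Material – SR-BI-overexpressing, LDLR-lacking CHO cells · Medium – BSA-supplemented, HEPES-buffered Ham's F12, pH 7.4 · Doses – single concentration · Times – compound with DiI-HDL co-incubation, 3 h at 37 °C · Measured by – bottom-read fluorescence, 550/595 nm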
FID counter: fluorescent intercalator displacement, NS3 helicase counter-screen | DNA fluorescent intercalator displacement, fluorescence | inhibition, % at 7.9 µM | actives 0.17% (n = 290,000) | AID 1845; in the data active = inhibition above about 37%;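 also: 0% = vehicle and 100% = reference compound; higher means more ethidium bromide displaced from hairpin DNA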
ANO1 block: inhibitors of mouse TMEM16A calcium-activated chloride channel. Q8BHY3. HEK293 TMEM16A/YFP iodide influx fluorescence, ionomycin. normalized B-score (activity score, 25-100; higher = stronger inhibition) at 10 µM. actives 1.2% (n = 310,000). AID 588511;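 active = ratio plate-corrected score three or more library SD toward inhibition, starting fluorescence score within five deviations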;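 also: score derived from kinetic fluorescence span divided by baseline fluorescence per well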
SR-BI DiI inh: blocks mouse SR-BI lipid uptake from DiI-HDL; Q61009; ldlA[mSR-BI] CHO cells, DiI-HDL uptake fluorescence, 3 h; inhibition, % at 12.5 µM; actives 0.96% (n = 320,000);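 active = mean replicate inhibition of at least 70% and a set share of replicates each scoring 70 or more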;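 also: 0% = median of neutral control wells and 100% = median of positive control wells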
Kir21 block: blocks the mouse Kir2.1 inward-rectifier potassium channel. P35561. HEK293-Kir2.1, FluxOR thallium flux fluorescence; stronger effect = lower value. B-score at 10 µM. actives 0.85% (n = 310,000). AID 1672;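 active = fluorescence ratio B-score at or below minus 3 SD of library scores, with starting-brightness B-score within 2 SD, cut at about -4.2 in these data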;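 also: channel flux triggered by added potassium and thallium sulfate stimulus; B-score of peak minus minimum fluorescence over baseline after thallium stimulus; more negative B-score means stronger Kir2.1 block with less thallium influx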
Target sequence (P35561 whole entry, looked up): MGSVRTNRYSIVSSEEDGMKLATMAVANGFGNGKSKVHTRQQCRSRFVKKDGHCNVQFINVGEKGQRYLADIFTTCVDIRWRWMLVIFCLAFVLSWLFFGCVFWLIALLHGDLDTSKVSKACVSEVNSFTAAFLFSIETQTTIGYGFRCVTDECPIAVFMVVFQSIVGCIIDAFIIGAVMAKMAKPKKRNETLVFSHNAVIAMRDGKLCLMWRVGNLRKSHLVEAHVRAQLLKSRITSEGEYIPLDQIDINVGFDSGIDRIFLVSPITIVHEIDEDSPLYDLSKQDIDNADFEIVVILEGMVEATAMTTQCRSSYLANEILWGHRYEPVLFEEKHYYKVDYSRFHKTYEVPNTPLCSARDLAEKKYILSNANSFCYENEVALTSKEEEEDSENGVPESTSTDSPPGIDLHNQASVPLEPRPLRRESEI
TMEM16A act: activates or potentiates the mouse TMEM16A chloride channel; Q8BHY3; HEK293 TMEM16A/YFP-H148Q/I152L, iodide quench fluorescence; stronger effect = lower value; B-score at 10 µM; actives 0.3% (n = 340,000);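 active = fluorescence-ratio B-score plate-corrected deviation score at least 3 library SD below zero, with starting fluorescence score within 5 deviations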;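 also: channel opened by trigger with iodide after compound preincubation; score built on the fluorescence ratio of max minus min over baseline; more negative score means more quench and so TMEM16A activation or potentiation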
TMEM16A reconf: TMEM16A (mouse) chloride channel inhibition, re-confirmation | shares compounds with ANO1 block | HEK293 TMEM16A/YFP-H148Q, iodide quench fluorescence; ionomycin added to raise cell calcium | inhibition, % at 10 µM | actives 39% (n = 2,300) | AID 652189;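 active = mean duplicate percent inhibition, scaled so buffer wells are 0 and the reference blocker 100, over three buffer SD above buffer mean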
TMEM16A Ca cntr: counter-screen for TMEM16A inhibitors: effect on calcium mobilization | shares compounds with ANO1 block | TMEM16A/YFP HEK293, Fluo4 calcium mobilization | calcium response (% of ionomycin), % at 10 µM | actives 2% (n = 2,300) | AID 652231;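 active = duplicate-averaged calcium signal over 20% of the ionomycin maximum, relative to buffer baseline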;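 also: each well's signal is peak minus trough fluorescence divided by its pre-addition baseline; 0% = buffer wells and 100% = ionomycin wells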
YFP-HEK293 quench: acts in parental YFP-HEK293 cells lacking TMEM16A, counter-screen; 2,300 tested, under 10 active; iodide YFP quench, ionomycin; YFP ratio F(max-min)/F0 at 10 µM; shares compounds with ANO1 block;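 active = yellow fluorescent protein signal ratio exceeding the buffer control mean by over 5 SD of those controls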;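 also: ratio is mean of duplicate wells from kinetic YFP trace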
ClC-1 inh: rat ClC-1 inhibition, TMEM16A specificity screen. ratio percent, % at 10 µM. AID 652236. 2,300 tested, under 10 active. CHO ClC-1-YFP, iodide influx fluorescence quench; iodide control reads 0, buffer control 100. shares compounds with ANO1 block;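 active = duplicate-mean ratio percent above the mean of iodide-only control wells, which defines zero, plus 5 of their SD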;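 also: higher percent means stronger block of ClC-1 iodide influx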
Numbers without * were called inactive; i = inactive; . = not tested or not shown. Rows were chosen to be rich in hits. Some 3% of all compounds tested hit in one or more screens of this group.

SMILES	SR-BI uptake up	FID counter	ANO1 block	SR-BI DiI inh	Kir21 block	TMEM16A act	TMEM16A reconf	TMEM16A Ca cntr	YFP-HEK293 quench	ClC-1 inh
CSc1nc(Cl)c(Br)c(N2CC2)n1	20.8	.	.	-20.8	.	i	.	.	.	.
N#CC(=C(O)c1ccc(S(=O)(=O)N(CCCl)CCCl)cc1)c1nc2ccccc2[nH]1	-1.9	.	.	1.9	.	i	.	.	.	.
Cc1[nH]c2ccc(OC(F)(F)F)cc2c1CCNCc1cccc([N+](=O)[O-])c1	-14.5	20.2	25*	14.5	-2.14	i	i	i	-1.06	-7.5
COC(=O)C1=C(c2c(C)noc2C)C[C@@H]2CC[C@H]1N2C(=O)N1CCCCC1	32.6	.	.	-32.6	.	i	.	.	.	.
Nc1c(C(=O)OC2CCCCC2)c2nc3ccccc3nc2n1CC1CCCO1 (configuration not stated)	-28.5	-19.7	100*	28.5	0.19	i	i	i	-1.13	-4.0
CC1C2Cc3ccc(O)cc3[C@]1(C)CCN2CCc1ccccc1 (some centres not stated)	7.6	.	.	-7.6	.	i	.	.	.	.
CN1CCN(C(=O)COc2ccc(S(=O)(=O)NC3CCCCC3)cc2Cl)CC1	.	5.3	i	20.3	0.85	i	.	.	.	.
CC(C)OC(=O)c1c(N)n(CC2CCCO2)c2nc3ccccc3nc12 (configuration not stated)	-15.1	-14.8	i	15.1	1.71	i	.	.	.	.
